Screens deposited in PubChem BioAssay by several laboratories.
The list is not random: actives were taken first. Their share in the collection is about 1.9%.
SR-BI DiI inh = inhibitors of mouse SR-BI mediated HDL lipid uptake. Q61009. ldlA[mSR-BI] CHO cells, DiI-HDL uptake fluorescence, 3 h. inhibition, % at 12.5 µM. actives 0.96% (n = 320,000);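 active = mean replicate inhibition of at least 70% and a set share of replicates each scoring 70 or more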;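 note: 0% = median of neutral control wells and 100% = median of positive control wells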
SR-BI uptake up = SR-BI HDL lipid transfer activation | CHO ldlA[mSR-BI] cells, DiI-HDL uptake fluorescence, 3 h; 100 = double the neutral-control signal | activation, % at 12.5 µM | actives 0.096% (n = 320,000) | AID 504775;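 active = mean replicate activation of at least 60% and every replicate at or above 60%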;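 note: 0% = median plate neutral-control signal and 100% = twice that signal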
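System: CHO ldlA[mSR-BI] cells / Medium: HEPES-buffered (25 mM, pH 7.4) F12 plus 0.5% BSA / Probe or stimulus: labelled HDL, 10 µg/mL / Doses: single compound concentration, delivered by pin transfer / Schedule: 3 h, 37 °C / Measured by: DiI fluorescence, bottom read / Measure: cell-associated DiI fluorescence as measure of HDL uptake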
GRK2 aptamer HTS = human GRK2 inhibition via aptamer displacement. P25098. bead flow cytometry, FAM-aptamer displacement from GRK2. inhibition of aptamer binding, % at 10 µM. actives 0.59% (n = 330,000). AID 488847;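 active = inhibition of aptamer binding above 40%, roughly 3 SD of noise, on plates passing a quality check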;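 note: median bead fluorescence of bound FAM aptamer so fluorescent compounds give negative values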
Target sequence (P25098 whole entry, looked up): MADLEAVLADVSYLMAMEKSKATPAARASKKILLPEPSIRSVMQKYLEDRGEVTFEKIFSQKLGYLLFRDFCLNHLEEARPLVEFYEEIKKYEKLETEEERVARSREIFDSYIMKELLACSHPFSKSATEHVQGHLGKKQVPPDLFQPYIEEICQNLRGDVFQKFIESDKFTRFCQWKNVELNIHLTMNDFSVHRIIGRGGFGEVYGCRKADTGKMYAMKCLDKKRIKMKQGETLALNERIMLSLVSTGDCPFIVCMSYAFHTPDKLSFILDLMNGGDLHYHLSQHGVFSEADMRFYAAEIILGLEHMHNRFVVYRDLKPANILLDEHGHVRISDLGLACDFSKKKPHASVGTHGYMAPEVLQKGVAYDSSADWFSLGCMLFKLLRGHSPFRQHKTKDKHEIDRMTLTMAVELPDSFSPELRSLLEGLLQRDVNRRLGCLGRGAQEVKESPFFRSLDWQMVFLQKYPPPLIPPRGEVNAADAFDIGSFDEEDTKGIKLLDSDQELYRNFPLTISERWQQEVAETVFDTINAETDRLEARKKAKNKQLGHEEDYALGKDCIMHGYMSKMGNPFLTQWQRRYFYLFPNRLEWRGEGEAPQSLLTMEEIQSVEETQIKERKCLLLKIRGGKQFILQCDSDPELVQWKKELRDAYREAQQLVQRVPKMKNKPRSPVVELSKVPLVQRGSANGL
Rin1-Abl PPI inh = inhibitors of human Rin1-Abl protein interaction. P00519+Q13671. TR-FRET Rin1/Abl binding, biochemical. inhibition, % at 7.35 µM. actives 0.4% (n = 360,000); in the data active = inhibition above about 5%, passing the limit was not always enough
GRK2 CP1 = confirmation of human GRK2 inhibitors displacing RNA aptamer | shares compounds with GRK2 aptamer HTS | bead-bound GRK2, FAM-aptamer displacement, flow cytometry | aptamer displacement, % at 10 µM | actives 4% (n = 2,000) | AID 504451;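 active = aptamer displacement above 40%, near three times the noise of non-fluorescent compounds, on plates passing quality checks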;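 note: negative values mostly reflect intrinsic compound fluorescence rather than true enhancement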
Aptamer quench 1 = counter-screen for GRK2 aptamer inhibitors: fluorescent aptamer quenchers; fluorescence change (kMESF span), kMESF (test concentration not listed); Fluorescent RNA aptamer beads, quenching, flow cytometry; hits give high values; 110 tested, under 10 active; shares compounds with GRK2 aptamer HTS;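 active = compounds whose bead fluorescence drops by more than 37 kMESF across the dose range, marking them as dye quenchers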
FAM quench CP1 = quenches fluorescent RNA aptamer, GRK2 hit artifact; 2,000 tested, under 10 active; AID 504580; shares compounds with GRK2 aptamer HTS; fluorescence response (% of DMSO), % at 10 µM; Carboxyfluorescein RNA aptamer on beads, flow cytometry quenching; hits give low values;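 active = compounds that quench the bead-bound fluorescent RNA probe, cutting fluorescence to under half of the solvent control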;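 note: counterscreen run without GRK2 so only probe quenching by compound is measured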
GRK2 confirm 2 = human GRK2 inhibition confirmation, cherry pick 2 | shares compounds with GRK2 aptamer HTS | bead-bound GRK2, FAM-aptamer displacement, flow cytometry | inhibition of aptamer binding, % at 10 µM | 360 tested, under 10 active | AID 504782;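 active = inhibition of aptamer binding above 40%, about triple the noise seen with nonglowing compounds, on plates passing quality control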;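 note: negative values mostly come from compounds that fluoresce themselves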
FAM quench CP2 = quenches fluorescent RNA aptamer, GRK2 hit artifact; shares compounds with GRK2 aptamer HTS; carboxyfluorescein RNA aptamer beads, flow cytometry quenching; hits give low values; fluorescence response vs DMSO, % at 10 µM; 360 tested, under 10 active;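 active = response vs DMSO under 50%, meaning signal dropped by over half, treated as fluorescence quencher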;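 note: labelled aptamer on streptavidin beads without GRK2 as a quench counter-screen; 100% = bead fluorescence of DMSO wells and lower means quenching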
The depositor's hits bear a star.

`CCOC(=O)c1nn(-c2ccc(F)cc2)c(=O)cc1OCC(=O)Nc1ccc(F)c(F)c1` gave SR-BI DiI inh 2.8, SR-BI uptake up -2.8, GRK2 aptamer HTS 0.0 and Rin1-Abl PPI inh 0.5.
Screening O=C(CN1CCN(S(=O)(=O)c2ccc(Cl)c(Cl)c2)CC1)N1CCCC1 returned SR-BI DiI inh -27.4, SR-BI uptake up 27.4, GRK2 aptamer HTS 1.0 and Rin1-Abl PPI inh 2.5.
CCOc1ccc(S(=O)(=O)N2CCOCC2)cc1NC(=O)c1ccccc1F was read as SR-BI DiI inh 9.0, SR-BI uptake up -9.0, GRK2 aptamer HTS 1.0 and Rin1-Abl PPI inh -1.6.
Screening Cc1ccnc(NC(=O)Cn2cc([N+](=O)[O-])cn2)c1 returned GRK2 aptamer HTS 2.0 and Rin1-Abl PPI inh -5.6.
`O=C(Nc1ccccc1N1CCCC1)c1cccc(-c2cc3ccccc3oc2=O)c1` gave SR-BI DiI inh 36.1, SR-BI uptake up -36.1, GRK2 aptamer HTS 3.0 and Rin1-Abl PPI inh 2.3.
Cc1ccc(CNC(=O)CSc2nc3n[nH]c(C)c3c(=N)n2-c2cccc(C)c2)cc1 was read as SR-BI DiI inh 10.0, SR-BI uptake up -10.0, GRK2 aptamer HTS 99.0*, Rin1-Abl PPI inh -2.6, GRK2 CP1 -1.4 and FAM quench CP1 100.6.
O=C(c1ccccc1)c1cc([N+](=O)[O-])ccc1N1CCCC1 was read as SR-BI DiI inh 20.9, SR-BI uptake up -20.9, GRK2 aptamer HTS 100.0*, Rin1-Abl PPI inh 0.5, GRK2 confirm 2 -3.5 and FAM quench CP2 100.0.
Screening COC(=O)c1ccc2nc(C3CCCCC3)c(Cc3cccc(Cl)c3)n2c1 returned Rin1-Abl PPI inh 6.4.
CCN(CC)CCCN=C1N[C@@H](c2cccc(F)c2)C(C(=O)OC)=C(C)N1Cc1ccccc1 was read as SR-BI DiI inh 2.5, SR-BI uptake up -2.5, GRK2 aptamer HTS 51.0*, Rin1-Abl PPI inh 3.9, GRK2 confirm 2 0.7 and FAM quench CP2 100.0.
`CC1CCCCN1Cc1c(O)ccc2c(=O)c(-c3nc4ccccc4s3)c(N)oc12` (stereo not drawn) gave SR-BI DiI inh 9.0, SR-BI uptake up -9.0, GRK2 aptamer HTS 0.0 and Rin1-Abl PPI inh -1.3.
`CCOc1cc(N2CCOCC2)c(OCC)cc1NC(=O)c1ccc(S(C)(=O)=O)cc1` gave SR-BI DiI inh -3.2, SR-BI uptake up 3.2, GRK2 aptamer HTS 90.0*, Rin1-Abl PPI inh 0.7, GRK2 CP1 5.5 and FAM quench CP1 105.7.
O=C(NCc1ccc2c(c1)OCO2)c1cc2ncc(Br)cn2n1 was read as SR-BI DiI inh -14.4, SR-BI uptake up 14.4, GRK2 aptamer HTS 39.0, Rin1-Abl PPI inh 3.1, GRK2 CP1 3.7 and FAM quench CP1 96.9.
Screening Cn1c(NCc2ccccc2O)nc2ccccc21 returned SR-BI DiI inh 14.4, SR-BI uptake up -14.4, GRK2 aptamer HTS 45.0*, Rin1-Abl PPI inh -2.8, GRK2 CP1 0.9 and FAM quench CP1 98.9.
O=C(/C=C/[C@H]1O[C@@H](n2ccc(=O)[nH]c2=O)[C@H](O)[C@@H]1O)NCc1ccco1 was read as Rin1-Abl PPI inh 4.2.
Screening CC(=O)c1c(C)[nH]c(C(=O)CSc2nnc(-c3cccs3)n2Cc2ccccc2)c1C returned SR-BI DiI inh 46.7, SR-BI uptake up -46.7, GRK2 aptamer HTS 2.0 and Rin1-Abl PPI inh 2.4.
